Activity calls are given as the source filed them. No cut-off for these calls is given here.
Assays:
[1] = tested on: TGF-beta receptor type-1 (Homo sapiens), P36897 [T204D]; experiment: Inhibition of human TGFBR1 T204D mutant (200 to end residues) at 1 uM using casein as substrate measured after 40 mins in presence of [gamma33P]ATP by scintillation counting method relative to control
Outline: (§1)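 Percent inhibition of kinase activity at a single compound concentration, measured by the outsourced Eurofins KinaseProfiler panel. Values are the mean of two independent experiments.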

NCI-H1299 = experiment: Antitumour activity against human H1299 cells xenografted in Balb/c mouse assessed as inhibition of Rb phosphorylation at Ser 780 residue at 20 to 80 mg/kg, po administered for 3 weeks by […] based light microscopic analysis; assay type: functional, organism-based
Outline: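 Tumours came from the H1299 oral-dosing xenograft run for 3 weeks. Formalin-fixed, paraffin-embedded 5-µm sections were deparaffinized and rehydrated. Primary antibodies (CDK9, cyclin T1, p-Rb Ser780, RNAPII CTD Ser5, Oct4) used at 1:100 overnight at 4 °C. Biotinylated secondary for 1 h at room temperature, then ABC-peroxidase/DAB, hematoxylin counterstain and light microscopy.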

[2] = tested on: CDK18/Cyclin Y (Homo sapiens), Q07002+Q8ND76 [T166M]; experiment: Inhibition of recombinant full length human cyclinY/CDK18 T166M mutant at 1 uM using YRRAAVPPSPSLS as substrate measured after 40 mins in presence of [gamma33P]ATP by scintillation counting method relative to control; assay type: protein-complex assay
Outline: (§2)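 Single-point inhibition at 1 µM was measured in the Eurofins KinaseProfiler panel. Values are the mean of two independent experiments.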

[3] = biological target: Serine/threonine-protein kinase ULK2 (Homo sapiens) (UniProt Q8IYT8); experiment: Inhibition of human ULK2 (1 to 306 residues) using casein as substrate measured after 40 mins in presence of [gamma33P]ATP by scintillation counting method relative to control
[4] = tested on: Tyrosine-protein kinase ABL1 (Homo sapiens), P00519 [H396P]; experiment: Inhibition of recombinant human ABL H396P mutant (27 to end residues) at 1 uM using EAIYAAPFAKKK as substrate measured after 40 mins in presence of [gamma33P]ATP by scintillation counting method relative to control
[5] = biological target: Bone morphogenetic protein receptor type-1B (Homo sapiens) (UniProt O00238); experiment: Inhibition of recombinant human ALK6 (148 to end residues) at 1 uM using casein as substrate measured after 40 mins in presence of [gamma33P]ATP by scintillation counting method relative to control
Bone morphogenetic protein receptor type-1B (Homo sapiens), sequence (O00238 whole entry, the tested form may be a part): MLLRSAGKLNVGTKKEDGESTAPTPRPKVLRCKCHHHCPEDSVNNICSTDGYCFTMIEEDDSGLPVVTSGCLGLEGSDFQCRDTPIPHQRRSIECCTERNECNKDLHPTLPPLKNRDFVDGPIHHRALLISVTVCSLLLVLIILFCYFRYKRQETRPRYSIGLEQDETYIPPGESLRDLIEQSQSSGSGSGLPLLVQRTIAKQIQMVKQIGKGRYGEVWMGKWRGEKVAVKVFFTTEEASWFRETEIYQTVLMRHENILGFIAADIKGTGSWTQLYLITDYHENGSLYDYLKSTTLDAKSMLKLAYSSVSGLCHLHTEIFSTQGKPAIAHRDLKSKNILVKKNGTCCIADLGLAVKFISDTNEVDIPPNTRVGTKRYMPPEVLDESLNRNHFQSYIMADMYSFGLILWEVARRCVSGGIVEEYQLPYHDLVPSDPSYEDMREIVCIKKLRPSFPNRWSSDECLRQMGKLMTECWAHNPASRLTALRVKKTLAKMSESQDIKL

[6] = biological target: Serine/threonine-protein kinase PLK2 (Homo sapiens) (UniProt Q9NYY3); experiment: Inhibition of human Snk (65 to 409 residues) at 1 uM using casein as substrate measured after 40 mins in presence of [gamma33P]ATP by scintillation counting method relative to control; outline: as §1
Serine/threonine-protein kinase PLK2 (Homo sapiens), sequence (Q9NYY3 whole entry, looked up, the tested form may be a part): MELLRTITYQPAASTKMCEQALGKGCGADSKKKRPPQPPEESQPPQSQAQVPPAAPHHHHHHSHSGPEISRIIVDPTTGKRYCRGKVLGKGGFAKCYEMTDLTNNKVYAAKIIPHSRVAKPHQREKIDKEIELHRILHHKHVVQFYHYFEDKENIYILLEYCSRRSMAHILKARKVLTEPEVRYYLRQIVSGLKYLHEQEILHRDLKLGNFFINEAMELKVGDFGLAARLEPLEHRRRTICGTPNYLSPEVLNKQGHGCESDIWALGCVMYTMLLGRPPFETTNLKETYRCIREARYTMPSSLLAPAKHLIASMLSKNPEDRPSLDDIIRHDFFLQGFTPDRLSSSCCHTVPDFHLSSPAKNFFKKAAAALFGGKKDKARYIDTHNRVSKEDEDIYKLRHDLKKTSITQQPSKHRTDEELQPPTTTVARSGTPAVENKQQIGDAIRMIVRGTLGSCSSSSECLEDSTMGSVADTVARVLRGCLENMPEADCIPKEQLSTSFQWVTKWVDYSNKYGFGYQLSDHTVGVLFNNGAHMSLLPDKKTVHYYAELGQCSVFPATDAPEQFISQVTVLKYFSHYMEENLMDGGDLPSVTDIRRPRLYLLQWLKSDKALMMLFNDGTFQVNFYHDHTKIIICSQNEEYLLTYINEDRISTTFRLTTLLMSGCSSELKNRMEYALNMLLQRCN

[7] = tested on: Tyrosine-protein kinase ABL1 (Homo sapiens), P00519 [Q252H]; experiment: Inhibition of recombinant human ABL Q252H mutant (27 to end residues) at 1 uM using EAIYAAPFAKKK as substrate measured after 40 mins in presence of [gamma33P]ATP by scintillation counting method relative to control
[8] = tested on: Glycogen synthase kinase-3 beta (Homo sapiens), P49841 [UNDEFINED MUTATION]; experiment: Inhibition of human recombinant GSK3beta H350L mutant (2 to end residues) at 1 uM using YRRAAVPPSPSLSR as substrate incubated for 40 mins in presence of [gamma-33P]ATP at Km concentration by radiometric assay relative to control; outline: as §2
Glycogen synthase kinase-3 beta (Homo sapiens), P49841 [UNDEFINED MUTATION], sequence (P49841 whole entry, looked up, stated change not applied, the tested form may be a part): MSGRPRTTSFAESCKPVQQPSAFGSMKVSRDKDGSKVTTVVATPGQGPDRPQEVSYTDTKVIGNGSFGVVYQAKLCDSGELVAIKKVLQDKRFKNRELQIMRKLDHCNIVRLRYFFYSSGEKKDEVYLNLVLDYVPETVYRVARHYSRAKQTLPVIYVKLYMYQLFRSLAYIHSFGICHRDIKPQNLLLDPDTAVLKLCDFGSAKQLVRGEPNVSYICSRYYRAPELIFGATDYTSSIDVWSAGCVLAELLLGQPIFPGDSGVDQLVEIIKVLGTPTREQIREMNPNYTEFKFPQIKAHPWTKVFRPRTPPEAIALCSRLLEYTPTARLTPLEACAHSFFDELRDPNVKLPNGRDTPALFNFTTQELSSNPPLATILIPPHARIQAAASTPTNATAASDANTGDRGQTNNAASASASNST

[9] = biological target: Maternal embryonic leucine zipper kinase (Homo sapiens) (UniProt Q14680); experiment: Inhibition of recombinant human MELK (1 to 340 residues) at 1 uM using KKLNRTLSFAEPG as substrate measured after 40 mins in presence of [gamma33P]ATP by scintillation counting method relative to control
Maternal embryonic leucine zipper kinase (Homo sapiens), sequence (Q14680 whole entry, looked up, the tested form may be a part): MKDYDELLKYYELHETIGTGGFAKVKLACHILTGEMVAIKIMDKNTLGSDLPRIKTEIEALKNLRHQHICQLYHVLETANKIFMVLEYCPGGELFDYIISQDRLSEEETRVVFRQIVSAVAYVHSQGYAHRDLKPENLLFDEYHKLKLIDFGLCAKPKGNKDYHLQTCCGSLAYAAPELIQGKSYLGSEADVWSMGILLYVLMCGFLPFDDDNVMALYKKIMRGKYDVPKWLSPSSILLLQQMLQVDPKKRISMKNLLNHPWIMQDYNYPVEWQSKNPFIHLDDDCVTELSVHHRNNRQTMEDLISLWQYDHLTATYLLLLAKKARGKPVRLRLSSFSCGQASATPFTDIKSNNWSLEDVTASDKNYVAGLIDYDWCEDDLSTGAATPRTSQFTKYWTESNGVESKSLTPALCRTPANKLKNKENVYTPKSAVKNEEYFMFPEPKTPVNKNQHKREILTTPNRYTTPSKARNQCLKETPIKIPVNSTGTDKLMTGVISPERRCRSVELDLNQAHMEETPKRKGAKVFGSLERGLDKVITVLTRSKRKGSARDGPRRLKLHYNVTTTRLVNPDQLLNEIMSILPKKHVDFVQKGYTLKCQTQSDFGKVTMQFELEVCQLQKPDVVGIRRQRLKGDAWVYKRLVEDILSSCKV

[10] = tested on: Tyrosine-protein kinase ABL1 (Homo sapiens), P00519 [Y253F]; experiment: Inhibition of recombinant human Abl Y253F mutant (27 to end residues) at 1 uM using EAIYAAPFAKKK as substrate measured after 40 mins in presence of [gamma33P]ATP by scintillation counting method relative to control
A549 = experiment: Inhibition of colony formation in human A549 cells after 12 days by crystal violet staining based assay; assay type: functional, cell-based
Outline: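 Cells exposed to compound, then washed, trypsinized and reseeded at 300 cells per well in 6-well plates. Colonies grew 10-14 days (legend: 12 days), were fixed in methanol 30 min, stained overnight with 0.5% crystal violet and imaged.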

[11] = biological target: Serine/threonine-protein kinase D3 (Homo sapiens) (UniProt O94806); experiment: Inhibition of recombinant full-length human PKD3 at 1 uM using KKLRRTLSVA as substrate measured after 40 mins in presence of [gamma33P]ATP by scintillation counting method relative to control
[12] = biological target: Serine/threonine-protein kinase Nek9 (Homo sapiens) (UniProt Q8TD19); experiment: Inhibition of recombinant human NEK9 (1 to 324 residues) at 1 uM using myelin basic protein as substrate measured after 40 mins in presence of [gamma33P]ATP by scintillation counting method relative to control
Serine/threonine-protein kinase Nek9 (Homo sapiens), sequence (Q8TD19 whole entry, the tested form may be a part): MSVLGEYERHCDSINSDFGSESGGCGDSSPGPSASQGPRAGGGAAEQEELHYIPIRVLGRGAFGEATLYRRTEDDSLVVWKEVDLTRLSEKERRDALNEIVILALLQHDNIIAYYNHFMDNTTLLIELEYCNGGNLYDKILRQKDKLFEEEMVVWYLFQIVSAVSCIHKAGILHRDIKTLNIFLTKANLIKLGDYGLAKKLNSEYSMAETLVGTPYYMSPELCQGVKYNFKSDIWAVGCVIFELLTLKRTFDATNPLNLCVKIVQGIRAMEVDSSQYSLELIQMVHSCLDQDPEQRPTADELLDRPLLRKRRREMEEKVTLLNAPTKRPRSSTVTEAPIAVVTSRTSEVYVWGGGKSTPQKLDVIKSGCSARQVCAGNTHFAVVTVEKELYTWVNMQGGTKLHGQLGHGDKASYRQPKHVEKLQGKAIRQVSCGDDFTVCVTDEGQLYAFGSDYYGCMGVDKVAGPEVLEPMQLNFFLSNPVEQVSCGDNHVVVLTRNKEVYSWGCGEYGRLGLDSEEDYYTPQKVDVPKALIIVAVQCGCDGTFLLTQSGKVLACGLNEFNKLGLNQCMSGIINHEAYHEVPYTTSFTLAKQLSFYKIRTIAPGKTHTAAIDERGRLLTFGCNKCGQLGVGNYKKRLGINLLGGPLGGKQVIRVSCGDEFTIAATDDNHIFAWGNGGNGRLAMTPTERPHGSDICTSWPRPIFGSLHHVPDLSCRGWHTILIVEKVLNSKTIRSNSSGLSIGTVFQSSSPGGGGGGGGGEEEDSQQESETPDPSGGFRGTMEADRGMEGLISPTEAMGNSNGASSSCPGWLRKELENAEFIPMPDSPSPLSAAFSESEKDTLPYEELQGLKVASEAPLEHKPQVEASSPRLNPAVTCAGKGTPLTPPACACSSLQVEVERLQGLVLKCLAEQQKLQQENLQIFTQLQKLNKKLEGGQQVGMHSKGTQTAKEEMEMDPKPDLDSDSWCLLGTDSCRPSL

[13] = biological target: Serine/threonine-protein kinase NLK (Homo sapiens) (UniProt Q9UBE8); experiment: Inhibition of recombinant human NLK (121 to end residues) at 1 uM using myelin basic protein as substrate measured after 40 mins in presence of [gamma33P]ATP by scintillation counting method relative to control
[14] = biological target: Ephrin type-A receptor 5 (Homo sapiens) (UniProt P54756); experiment: Inhibition of recombinant human EphA5 (655 to 956 residues) at 1 uM using poly(Glu, Tyr) 4:1 as substrate measured after 40 mins in presence of [gamma33P]ATP by scintillation counting method relative to control
[15] = biological target: SRSF protein kinase 1 (Homo sapiens) (UniProt Q96SB4); experiment: Inhibition of human SRPK1 (2 to end residues) at 1 uM using RSRSRSRSRSRSRSR as substrate measured after 40 mins in presence of [gamma33P]ATP by scintillation counting method relative to control; outline: as §2
[16] = biological target: Insulin receptor-related protein (Homo sapiens) (UniProt P14616); experiment: Inhibition of recombinant human IRR (943 to 1266 residues) at 1 uM using myelin basic protein as substrate measured after 40 mins in presence of [gamma33P]ATP by scintillation counting method relative to control
[17] = tested on: Hepatocyte growth factor receptor (Homo sapiens), P08581 [D1228N]; experiment: Inhibition of recombinant human MET A1209G/V1290L/D1246N mutant (974 to end residues) at 1 uM using KKKGQEEEYVFIE as substrate measured after 40 mins in presence of [gamma33P]ATP by scintillation counting method relative to control
[18] = biological target: Ephrin type-A receptor 8 (Homo sapiens) (UniProt P29322); experiment: Inhibition of recombinant human EphA8 (615 to 911 residues) at 1 uM using KTFCGTPEYLAPEVRREPRILSEEEQEMFRDFDYIADWC as substrate measured after 40 mins in presence of [gamma33P]ATP by scintillation counting method relative to control
Ephrin type-A receptor 8 (Homo sapiens), sequence (P29322 whole entry, the tested form may be a part): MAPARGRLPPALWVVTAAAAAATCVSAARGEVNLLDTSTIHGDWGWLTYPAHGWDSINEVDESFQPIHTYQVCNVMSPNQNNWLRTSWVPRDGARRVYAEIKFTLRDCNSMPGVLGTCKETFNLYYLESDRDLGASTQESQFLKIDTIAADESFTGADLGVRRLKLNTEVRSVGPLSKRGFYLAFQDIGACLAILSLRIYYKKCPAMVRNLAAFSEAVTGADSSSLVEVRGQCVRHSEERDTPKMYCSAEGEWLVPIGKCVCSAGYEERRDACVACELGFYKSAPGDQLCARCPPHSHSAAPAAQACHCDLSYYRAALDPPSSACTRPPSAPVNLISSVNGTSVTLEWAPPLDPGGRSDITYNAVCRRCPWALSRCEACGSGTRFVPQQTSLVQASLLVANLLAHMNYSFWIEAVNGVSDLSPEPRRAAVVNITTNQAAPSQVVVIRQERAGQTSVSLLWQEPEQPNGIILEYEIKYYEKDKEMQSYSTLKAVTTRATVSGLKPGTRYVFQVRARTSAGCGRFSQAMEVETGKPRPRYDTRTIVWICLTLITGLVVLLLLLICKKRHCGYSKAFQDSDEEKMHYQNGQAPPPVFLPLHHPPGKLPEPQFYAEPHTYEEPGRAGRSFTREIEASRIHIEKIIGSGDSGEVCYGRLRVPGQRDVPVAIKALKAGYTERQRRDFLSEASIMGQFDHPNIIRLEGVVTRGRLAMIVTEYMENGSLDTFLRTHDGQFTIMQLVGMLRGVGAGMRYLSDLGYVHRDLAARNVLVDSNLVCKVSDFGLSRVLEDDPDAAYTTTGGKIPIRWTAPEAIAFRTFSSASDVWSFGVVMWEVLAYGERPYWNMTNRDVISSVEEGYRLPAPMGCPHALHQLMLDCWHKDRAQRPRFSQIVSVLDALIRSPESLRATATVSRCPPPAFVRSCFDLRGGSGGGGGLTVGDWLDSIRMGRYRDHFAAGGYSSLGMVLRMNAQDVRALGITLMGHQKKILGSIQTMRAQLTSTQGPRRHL

TGF-beta receptor type-1 (Homo sapiens), P36897 [T204D], sequence (P36897 whole entry T204D): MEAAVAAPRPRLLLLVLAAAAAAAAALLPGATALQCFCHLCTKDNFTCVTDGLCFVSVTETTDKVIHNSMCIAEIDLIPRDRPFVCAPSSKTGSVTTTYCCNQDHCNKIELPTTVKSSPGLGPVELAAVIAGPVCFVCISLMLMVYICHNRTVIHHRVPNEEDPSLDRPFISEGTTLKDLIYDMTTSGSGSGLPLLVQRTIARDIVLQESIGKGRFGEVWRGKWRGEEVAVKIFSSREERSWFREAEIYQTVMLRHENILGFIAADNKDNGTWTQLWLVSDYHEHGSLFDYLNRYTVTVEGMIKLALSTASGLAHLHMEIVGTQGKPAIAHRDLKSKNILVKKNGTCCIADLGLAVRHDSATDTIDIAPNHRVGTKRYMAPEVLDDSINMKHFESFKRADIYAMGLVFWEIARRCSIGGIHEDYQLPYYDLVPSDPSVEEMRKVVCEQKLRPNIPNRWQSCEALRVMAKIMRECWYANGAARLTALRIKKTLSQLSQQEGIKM

Question: Which inhibition [1] does the source give for `CN(C)C(=O)c1cc2cnc(Nc3ccc(NC(=O)CCCCCCCN=C=S)cc3)nc2n1C1CCCC1` here?
Answer: 13%

Question: And the Activity (NCI-H1299)?
Answer: Active

Question: And the inhibition [2]?
Answer: 11%

Question: What about the inhibition [3] of the same molecule?
Answer: -7%

Question: What about the inhibition [4] of the same molecule?
Answer: 35%

Question: What about the inhibition [5] of the same molecule?
Answer: -1%

Question: What about the inhibition [6] of the same molecule?
Answer: 4%

Question: What about the inhibition [7] of the same molecule?
Answer: 48%

Question: And the inhibition [8]?
Answer: 32%

Question: And the inhibition [9]?
Answer: 88%

Question: And the inhibition [10]?
Answer: 53%

Question: And the inhibition (A549)?
Answer: Dose-dependent effect

Question: And the inhibition [11]?
Answer: 15%

Question: What about the inhibition [12] of the same molecule?
Answer: 41%

Question: And the inhibition [13]?
Answer: 13%

Question: What about the inhibition [14] of the same molecule?
Answer: 6%

Question: And the inhibition [15]?
Answer: 12%

Question: And the inhibition [16]?
Answer: 3%

Question: What about the inhibition [17] of the same molecule?
Answer: 65%

Question: And the inhibition [18]?
Answer: 2%
